In the array DNA melting data of Ke et al. (doi:10.1101/2024.01.08.574731) one finds folding enthalpy and Tm data, which are given here for 55 sequences.

Data set [1] can be described thus: folding enthalpy; higher = less favourable; fluorescence melt of hairpins on a sequencing array, two-state fit. As to conditions: sodium 0.088 M. In outline:
(§1)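 Bootstrapped two-state fits yielded melting temperature and folding enthalpy for library hairpins. Cy3 fluorescence, with annealed Cy3 and quencher oligos, was imaged on a sequenced MiSeq flow cell in 50 mM Na-HEPES pH 8.0, 25 mM NaCl in 2.5 °C steps up to 60 °C, and normalised to pre-quench Cy3 and to control constructs. Four replicates were combined by inverse variance, and fitted temperatures were raised by 9.35 °C to match UV melts.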

A short description of data set [2]: melting temperature; fluorescence melt of hairpins on a sequencing array, two-state fit, raised by 9.35 °C to match UV melts. As to conditions: sodium 0.088 M. In outline: as §1

Turning to GCACTCCGAAAGGATTGC (((.(((....))).))), in data set [1], the folding enthalpy is -28.1 kcal/mol. Further, in data set [2], the Tm was found to be 50.6 °C.
In the case of GCTCACCGAAAGGTAGC (((.(((....)))))), the folding enthalpy in data set [1] was -22.4 kcal/mol. In addition, in data set [2], the Tm is 50.2 °C.
Turning to GCAACTCGAAAGAGCTGC (((.(((....))).))), the folding enthalpy in data set [1] is -46.6 kcal/mol. Further, the Tm in data set [2] stood at 52.3 °C.
Regarding GCACCGCGAAAGCGATGC (((.(((....))).))), the folding enthalpy in data set [1] was -43.6 kcal/mol. In data set [2], the Tm turned out to be 57.4 °C.
In the case of GAGTGCGGAAACACACTC (((((.(....).))))), the folding enthalpy in data set [1] was -28.4 kcal/mol. Besides, in data set [2], the Tm is 47.5 °C.
For GATCTAGGGTTAGATC ((((((....)))))), the folding enthalpy in data set [1] is -28.4 kcal/mol. In addition, the Tm in data set [2] was 37.4 °C.
As for GTGCCAGGAAACTGGTGC (..((((....))))..), the folding enthalpy in data set [1] is -26.2 kcal/mol. Further, the Tm in data set [2] came to 48 °C.
GCAGAGCGAAAGCTCCGC ((.((((....)))).)): the folding enthalpy in data set [1] is -16.8 kcal/mol. In addition, in data set [2], the Tm was 61.1 °C.
As for GGAAACGAAAGTTTATCC ((((((....)))..))), in data set [1], the folding enthalpy is -12.3 kcal/mol. The Tm in data set [2] amounted to 25.6 °C.
The matching figures for GCGTCAATACGC ((((....)))): -22.8 kcal/mol and 51.4 °C.
Turning to GCCATCGAAAGATTGGGC ((((((....)))..))), the folding enthalpy in data set [1] is -26.8 kcal/mol. In data set [2], the Tm worked out at 44.1 °C.
As for GTGACGGGAAACCGTTGC (..((((....))))..), the folding enthalpy in data set [1] was -17.6 kcal/mol. Also, the Tm in data set [2] is 45.4 °C.
On to GCCGAGCGAAAGCTGGC (((.(((....)))))), for which, in data set [1], the folding enthalpy is -25.1 kcal/mol. Further, the Tm in data set [2] amounted to 68.6 °C.
The matching figures for GATCTTCGGAAAGATC ((((((....)))))): -29.1 kcal/mol and 38.9 °C.
The matching figures for GTTCATCGAAAGATTAAC (((.(((....))).))): -34.2 kcal/mol and 32.6 °C.
On the same counts, the results for ACAGTGAAAACTGT (((((....))))) are -19.2 kcal/mol and 45.7 °C.
In the case of GCGTCGGTACGC ((((....)))), the folding enthalpy in data set [1] is -19.3 kcal/mol. For the same sequence, the Tm in data set [2] amounted to 52.8 °C.
Turning to GGCATCGGAAACGATACC ((.((((....)))).)), the folding enthalpy in data set [1] was -27.1 kcal/mol. In data set [2], the Tm stood at 45.6 °C.
For the sequence GAACGCGAAAGCGGATTC ((((((....)))..))), the folding enthalpy in data set [1] is -15.8 kcal/mol. For the same sequence, the Tm in data set [2] was 49.5 °C.
As to GATCTAGACATAGATC ((((((....)))))), the folding enthalpy in data set [1] is -35 kcal/mol. In data set [2], the Tm worked out at 47.9 °C.
In the case of GACGTACGAAAGTATGTC (((.(((....))).))), the folding enthalpy in data set [1] was -43.4 kcal/mol. In data set [2], the Tm was determined as 54.6 °C.
Turning to GCGGTACGAAAGTATCGC (((.(((....))).))), the folding enthalpy in data set [1] is -56.1 kcal/mol. For the same sequence, the Tm in data set [2] was 64.7 °C.
For the sequence GCCACCGGAAACGGTGAC (.(((((....))))).), the folding enthalpy in data set [1] is -14 kcal/mol. Besides, the Tm in data set [2] was 48.8 °C.
Take GCAAAGCGAAAGCCATGC (((..((....))..))): in data set [1], the folding enthalpy is -12.3 kcal/mol. Further, in data set [2], the Tm came out at 32.2 °C.
On the same counts, the results for GAACCCGGAAACGAGTTC ((((.((....)).)))) are -27.2 kcal/mol and 40.8 °C.
In the case of GACTACGAAAGTACAGTC ((((((....)))..))), the folding enthalpy in data set [1] is -18.3 kcal/mol. For the same sequence, the Tm in data set [2] worked out at 34 °C.
On to GATCAGAACTCTGATC ((((((....)))))), for which the folding enthalpy in data set [1] was -37.6 kcal/mol. Besides, the Tm in data set [2] worked out at 48.4 °C.
Turning to GATCGCCACCGCGATC ((((((....)))))), in data set [1], the folding enthalpy is -40.2 kcal/mol. The Tm in data set [2] turned out to be 67.1 °C.
In the case of GACAACGAAAGTTCGGTC ((((((....)))..))), the folding enthalpy in data set [1] was -17.7 kcal/mol. Besides, the Tm in data set [2] is 30.7 °C.
GAGACCGAAAGGTGTCTC ((((((....)))..))): the folding enthalpy in data set [1] was -24 kcal/mol. Also, in data set [2], the Tm was found to be 51.9 °C.
Regarding GGTTGTGGAAACATGACC (((..((....))..))), the folding enthalpy in data set [1] is -30.9 kcal/mol. For the same sequence, in data set [2], the Tm came to 39.2 °C.
GCTCGGCGAAAGCCTTGC ((..(((....)))..)): in data set [1], the folding enthalpy was -11.4 kcal/mol. Besides, the Tm in data set [2] is 50.2 °C.
Consider GGCGACGAAAGTCGCGCC ((((((....)))..))), for which the folding enthalpy in data set [1] was -6.6 kcal/mol. Further, the Tm in data set [2] turned out to be 65.8 °C.
With TAACCGAAAGGTTA (((((....))))), the folding enthalpy in data set [1] was -15.2 kcal/mol. The Tm in data set [2] is 56.7 °C.
On the same counts, the results for TGCAAGAAATTGCA (((((....))))) are -17.6 kcal/mol and 39.7 °C.
The matching figures for GCCAGCGGAAACGCTGAC (.(((((....))))).): -13.7 kcal/mol and 51.5 °C.
GCTGACGAAAGTCATAGC ((((((....)))..))): in data set [1], the folding enthalpy was -15.9 kcal/mol. In data set [2], the Tm is 47.1 °C.
In the case of GATCCAAGTTTGGATC ((((((....)))))), the folding enthalpy in data set [1] is -41.1 kcal/mol. Besides, the Tm in data set [2] was 52.1 °C.
On the same counts, the results for GGTTGCGAAAGCACTACC ((((((....)))..))) are -11.9 kcal/mol and 37.4 °C.
On the same counts, the results for GGCAGACCGAAAGGTGCC (((..(((....)))))) are -35 kcal/mol and 55.4 °C.
Regarding CGAAGCGGAAACGCCTCG (((.(((....))).))), the folding enthalpy in data set [1] was -23.8 kcal/mol. Further, the Tm in data set [2] worked out at 47.3 °C.
In the case of GCCGCCGAAAGGCAAGGC ((((((....)))..))), in data set [1], the folding enthalpy was -24.6 kcal/mol. Also, in data set [2], the Tm turned out to be 65.5 °C.
As for GGGCGGCGAAAGCCCCCC (((.(((....))).))), in data set [1], the folding enthalpy is -16.6 kcal/mol. For the same sequence, the Tm in data set [2] amounted to 63.9 °C.
Turning to GATAAGCGAAAGCTCATC (((.(((....))).))), the folding enthalpy in data set [1] was -15.9 kcal/mol. Also, the Tm in data set [2] came out at 33.8 °C.
Turning to GGGAATACGAAAGTACCC (((..(((....)))))), in data set [1], the folding enthalpy was -23 kcal/mol. Also, the Tm in data set [2] was found to be 33.9 °C.
On the same counts, the results for GCCACTGGAAACAGTAGC ((.((((....)))).)) are -27.7 kcal/mol and 40.5 °C.
GCCCTGCGAAAGCATGGC (((.(((....))).))): the folding enthalpy in data set [1] was -48.3 kcal/mol. Also, the Tm in data set [2] was 56.3 °C.
On to GTGCGAGGAAACCCGCAC (((((.(....).))))), for which, in data set [1], the folding enthalpy is -34.6 kcal/mol. The Tm in data set [2] is 58.1 °C.
Take GCTGTCGAAAGACCAAGC ((((((....)))..))): the folding enthalpy in data set [1] was -19.5 kcal/mol. Besides, the Tm in data set [2] stood at 38.9 °C.
Turning to GCAGCTCGAAAGAGATGC (((.(((....))).))), the folding enthalpy in data set [1] was -42.1 kcal/mol. Further, the Tm in data set [2] turned out to be 68.6 °C.
On the same counts, the results for GTCCCGGGAAACCGGAAC ((.((((....)))).)) are -14.9 kcal/mol and 44.4 °C.
As to GGGTGAGGAAACTCGTCC ((..(((....)))..)), the folding enthalpy in data set [1] is -28.5 kcal/mol. In addition, the Tm in data set [2] was found to be 34.3 °C.
On to GTCTCCCCGAAAGGGGAC (((..(((....)))))), for which, in data set [1], the folding enthalpy is -7.01 kcal/mol. For the same sequence, the Tm in data set [2] is 37.8 °C.
On the same counts, the results for GCTAACGAAAGTTGCAGC ((((((....)))..))) are -15.5 kcal/mol and 39 °C.
With GAGATGGGAAACTGTCTC ((((..(....)..)))), the folding enthalpy in data set [1] was -21.5 kcal/mol. Moreover, in data set [2], the Tm is 33.2 °C.
